≈ marks a conversion by molar mass, not a printed value. Calls of active or inactive are those of the source. The calls are words filed in the database; no cut-off is given here.
Tests used:
[1] = test system: Candida parapsilosis; assay: Antifungal activity against Candida parapsilosis at 25 degC after 48 hrs by agar well diffusion assay; assay type: functional; settings: for MIC: Lodderomyces parapsilosis
How it was run: (§1)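 Yeast suspensions of 10^7 CFU/mL were swabbed onto Sabouraud Dextrose Agar and dried about 40 min at 35 °C. Compounds were dissolved in DMSO (2.5 mg/ml initial) and diluted two-fold in DMSO, then loaded into 6 mm wells. Plates: 2 h pre-incubation at 25 °C, then 48 h at 25 °C. MIC read as the lowest concentration inhibiting growth around the well, in duplicate. The C. albicans clinical isolate came from a hospitalized patient at Eskisehir Osmangazi University hospital; the standard strain came from a culture collection.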

[2] = test system: Staphylococcus aureus; assay: Antibacterial activity against methicillin-resistant Staphylococcus aureus at 37 degC after 24 hrs by agar well diffusion assay; assay type: functional
How it was run: (§2)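 Bacteria kept on Nutrient Agar slants at 4 °C and subcultured before use. Suspensions of 10^8 CFU/mL were swabbed onto Nutrient Agar and the plates dried 40 min at 35 °C. Compounds were dissolved in DMSO starting at 2.5 mg/ml, serially diluted two-fold, and loaded into 6 mm wells. Plates were pre-incubated 2 h at 25 °C, then 24 h at 37 °C. Inhibition zones were read and the MIC taken as the lowest inhibiting concentration. Duplicates were run.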

[3] = test system: Enterococcus; assay: Antibacterial activity against vancomycin-resistant Enterococcus species at 37 degC after 24 hrs by agar well diffusion assay; assay type: functional, organism-based; how it was run: as §2
[4] = test system: Escherichia coli; assay: Antibacterial activity against Escherichia coli at 37 degC after 24 hrs by agar well diffusion assay; assay type: functional, organism-based
How it was run: (§3)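 Compounds dissolved in DMSO at 2.5 mg/ml initial concentration, then serially diluted two-fold in DMSO. Nutrient Agar plates were swabbed with 10^8 CFU/mL bacteria and dried about 40 min at 35 °C. Solution was placed in 6 mm wells, then 2 h pre-incubation at 25 °C and 24 h at 37 °C. MIC is the lowest concentration giving a growth-inhibition zone around the well. Duplicate.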

[5] = test system: Candida albicans; assay: Antifungal activity against Candida albicans at 25 degC after 48 hrs by agar well diffusion assay; assay type: functional; how it was run: as §1
[6] = test system: Nakaseomyces glabratus; assay: Antifungal activity against Candida glabrata at 25 degC after 48 hrs by agar well diffusion assay; assay type: functional; how it was run: as §1
[7] = test system: Candida tropicalis; assay: Antifungal activity against Candida tropicalis at 25 degC after 48 hrs by agar well diffusion assay; assay type: functional; how it was run: as §1
[8] = test system: Pseudomonas aeruginosa; assay: Antibacterial activity against Pseudomonas aeruginosa at 37 degC after 24 hrs by agar well diffusion assay; assay type: functional, organism-based; how it was run: as §3
[9] = test system: Candida albicans; assay: Antifungal activity against Candida albicans ESOGU at 25 degC after 48 hrs by agar well diffusion assay; assay type: functional; how it was run: as §1
[10] = test system: Staphylococcus aureus; assay: Antibacterial activity against Staphylococcus aureus at 37 degC after 24 hrs by agar well diffusion assay; assay type: functional; how it was run: as §3

Row | SMILES | Activity [1] | Activity [2] | Activity [3] | Activity [4] | MIC [5] | Activity [6] | Activity [7] | Activity [8] | Activity [9] | Activity [10] | MIC [2] | MIC [10] | MIC [9] | MIC [1] | MIC [6] | MIC [7]
1 | O=C(Nc1cccc(F)c1)c1nn(-c2cccc([N+](=O)[O-])c2)c(-c2ccccc2)c1C(=O)Nc1cccc(F)c1 | inactive | inactive | inactive | inactive | 50 µg/mL (≈ 92.7 µM) | inactive | inactive | inactive | inactive | inactive |  |  |  |  |  | 
2 | O=C(Nc1ccc(C(F)(F)F)cc1)c1nn(-c2cccc([N+](=O)[O-])c2)c(-c2ccccc2)c1C(=O)Nc1ccc(C(F)(F)F)cc1 | inactive | inactive | inactive | inactive | 50 µg/mL (≈ 78.2 µM) | inactive | inactive | inactive | inactive | inactive |  |  |  |  |  | 
3 | O=C(O)c1cnn(-c2cccc([N+](=O)[O-])c2)c1-c1ccccc1 | inactive |  | inactive | inactive | 25 µg/mL (≈ 80.8 µM) | inactive | inactive | inactive | inactive |  | 25 µg/mL (≈ 80.8 µM) | 50 µg/mL (≈ 162 µM) |  |  |  | 
4 | CCNC(=S)NC(=O)c1nn(-c2cccc([N+](=O)[O-])c2)c(-c2ccccc2)c1C(=O)NC(=S)NCC | inactive | inactive | inactive | inactive | 25 µg/mL (≈ 47.6 µM) | inactive | inactive | inactive |  | inactive |  |  | 25 µg/mL (≈ 47.6 µM) |  |  | 
5 | O=C(Nc1ccccc1F)c1nn(-c2cccc([N+](=O)[O-])c2)c(-c2ccccc2)c1C(=O)Nc1ccccc1F | inactive | inactive | inactive | inactive | 25 µg/mL (≈ 46.3 µM) | inactive | inactive | inactive | inactive | inactive |  |  |  |  |  | 
6 | O=c1[nH][nH]c(=O)c2c(-c3ccccc3)n(-c3cccc([N+](=O)[O-])c3)nc12 | inactive | inactive | inactive | inactive | 50 µg/mL (≈ 143 µM) | inactive | inactive | inactive | inactive | inactive |  |  |  |  |  | 
7 | CCOC(=O)c1c(C(=O)Nc2cccc(F)c2)nn(-c2cccc([N+](=O)[O-])c2)c1-c1ccccc1 | inactive | inactive | inactive | inactive | 25 µg/mL (≈ 52.7 µM) | inactive | inactive | inactive |  | inactive |  |  | 50 µg/mL (≈ 105 µM) |  |  | 
8 | CCOC(=O)c1c(C(=O)Nc2ccc(F)cc2)nn(-c2cccc([N+](=O)[O-])c2)c1-c1ccccc1 | inactive | inactive | inactive | inactive | 50 µg/mL (≈ 105 µM) | inactive | inactive | inactive |  | inactive |  |  | 50 µg/mL (≈ 105 µM) |  |  | 
9 | O=C(Nc1ccc(F)cc1)c1nn(-c2cccc([N+](=O)[O-])c2)c(-c2ccccc2)c1C(=O)Nc1ccc(F)cc1 | inactive | inactive | inactive | inactive | 25 µg/mL (≈ 46.3 µM) | inactive | inactive | inactive | inactive | inactive |  |  |  |  |  | 
10 | CNC(=O)NC(=O)c1nn(-c2cccc([N+](=O)[O-])c2)c(-c2ccccc2)c1C(=O)NC(=O)NC | inactive |  | inactive | inactive | 25 µg/mL (≈ 53.7 µM) | inactive | inactive | inactive |  |  | 50 µg/mL (≈ 107 µM) | 50 µg/mL (≈ 107 µM) | 25 µg/mL (≈ 53.7 µM) |  |  | 
11 | CCOC(=O)c1c(C(=O)Nc2ccccc2C(F)(F)F)nn(-c2cccc([N+](=O)[O-])c2)c1-c1ccccc1 | inactive | inactive | inactive | inactive | 50 µg/mL (≈ 95.3 µM) | inactive | inactive | inactive |  | inactive |  |  | 50 µg/mL (≈ 95.3 µM) |  |  | 
12 | O=C(Nc1cccc([N+](=O)[O-])c1)c1nn(-c2cccc([N+](=O)[O-])c2)c(-c2ccccc2)c1C(=O)Nc1cccc([N+](=O)[O-])c1 |  | inactive | inactive | inactive | 25 µg/mL (≈ 42.1 µM) | inactive | inactive | inactive |  | inactive |  |  | 25 µg/mL (≈ 42.1 µM) | 50 µg/mL (≈ 84.2 µM) |  | 
13 | O=C(Nc1cccc(C(F)(F)F)c1)c1nn(-c2cccc([N+](=O)[O-])c2)c(-c2ccccc2)c1C(=O)Nc1cccc(C(F)(F)F)c1 | inactive | inactive | inactive | inactive | 50 µg/mL (≈ 78.2 µM) | inactive | inactive | inactive | inactive | inactive |  |  |  |  |  | 
14 | CCOC(=O)c1c(C(=O)Nc2ccccc2F)nn(-c2cccc([N+](=O)[O-])c2)c1-c1ccccc1 | inactive | inactive | inactive | inactive | 25 µg/mL (≈ 52.7 µM) |  | inactive | inactive |  | inactive |  |  | 50 µg/mL (≈ 105 µM) |  | 50 µg/mL (≈ 105 µM) | 
15 | CCOC(=O)c1c(C(=O)Nc2ccc(C(F)(F)F)cc2)nn(-c2cccc([N+](=O)[O-])c2)c1-c1ccccc1 | inactive | inactive | inactive | inactive | 25 µg/mL (≈ 47.7 µM) | inactive | inactive | inactive |  | inactive |  |  | 25 µg/mL (≈ 47.7 µM) |  |  | 
16 | O=C(Nc1ccc([N+](=O)[O-])cc1)c1nn(-c2cccc([N+](=O)[O-])c2)c(-c2ccccc2)c1C(=O)Nc1ccc([N+](=O)[O-])cc1 |  | inactive | inactive | inactive | 25 µg/mL (≈ 42.1 µM) | inactive |  | inactive |  | inactive |  |  | 25 µg/mL (≈ 42.1 µM) | 25 µg/mL (≈ 42.1 µM) |  | 50 µg/mL (≈ 84.2 µM)
17 | CCOC(=O)c1c(C(=O)Nc2cccc(C(F)(F)F)c2)nn(-c2cccc([N+](=O)[O-])c2)c1-c1ccccc1 | inactive | inactive | inactive | inactive | 25 µg/mL (≈ 47.7 µM) | inactive |  | inactive |  | inactive |  |  | 50 µg/mL (≈ 95.3 µM) |  |  | 50 µg/mL (≈ 95.3 µM)
